Sampled rows, rich in hits. Any-hit rate of the full collection: about 1.7%.
Rpn11 block: Rpn11 (human) deubiquitinase inhibition | O00487 | human 26S proteasome, Ub4-pepOG fluorescence polarization; 20S core pre-blocked with epoxomicin | inhibition, % at 20 µM | 0.59% of 360,000 active | AID 588493;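 active = inhibition at 20 µM, scaled to each plate's controls, above about 33%, limit read from the data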
Target sequence (O00487 whole entry, looked up): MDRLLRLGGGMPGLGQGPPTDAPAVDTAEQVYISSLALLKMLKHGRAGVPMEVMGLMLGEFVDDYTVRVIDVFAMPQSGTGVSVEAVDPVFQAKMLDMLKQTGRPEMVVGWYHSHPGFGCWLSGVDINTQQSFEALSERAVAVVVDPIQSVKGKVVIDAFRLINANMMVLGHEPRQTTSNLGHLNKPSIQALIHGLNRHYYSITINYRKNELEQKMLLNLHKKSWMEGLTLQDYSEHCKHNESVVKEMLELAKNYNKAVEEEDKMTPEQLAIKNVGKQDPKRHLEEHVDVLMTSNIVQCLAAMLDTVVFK
IDE cell activ: activators of human insulin-degrading enzyme in cells; 0.073% of 340,000 active; HEK cells, FAbeta-B cleavage, fluorescence polarization; 0% vehicle, 100% cell-free pure enzyme wells; P14735; activation, % at 5.96 µM; AID 493087;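 active = activation above the mean of all tested compounds plus 3 SD, set per screening campaign, cut at about 17% in these data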
CSN inh: inhibitors of human CSN-mediated cullin deneddylation; Purified CSN, SCF-Nedd8-OG deneddylation, fluorescence polarization; inhibition, % at 12.5 µM; 0.38% of 360,000 active; AID 651999;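 active = pattern-corrected inhibition above about 35%, with an unprinted fluorescence ratio check between 0.5 and 1.5, limit read from the data, passing the limit was not always enough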;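 note: 0% = enzyme with substrate and 100% = substrate without enzyme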
Target sequence (Q92905 whole entry, looked up, one chain of several): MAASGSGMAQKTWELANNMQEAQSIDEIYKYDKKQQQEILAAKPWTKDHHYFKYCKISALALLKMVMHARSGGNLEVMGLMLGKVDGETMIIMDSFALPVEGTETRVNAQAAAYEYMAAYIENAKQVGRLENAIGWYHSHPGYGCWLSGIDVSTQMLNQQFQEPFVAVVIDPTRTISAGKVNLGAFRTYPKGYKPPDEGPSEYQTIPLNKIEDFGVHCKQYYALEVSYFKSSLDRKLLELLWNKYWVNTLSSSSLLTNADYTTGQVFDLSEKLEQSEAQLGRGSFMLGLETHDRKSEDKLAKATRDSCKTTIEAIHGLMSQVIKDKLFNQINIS
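Material: human Csn5 produced in HEK293T cells; Input: enzyme 0.24 nM; Reagent: SCFSkp2-Nedd8OG substrate at 10 nM final; Dosing: 12.5 µM compound; Incubation: 90 min reaction at room temperature; Detection: fluorescence polarization of the substrate; Evaluation: % inhibition of substrate cleavage by Csn5; Control set: substrate-only high control, full reaction low control.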
TPT1 inhibitor: C. albicans TPT1 enzyme inhibition | 0.81% of 300,000 active | recombinant caTPT1, FP RNA substrate dephosphorylation | inhibition, % at 5 µM;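 active = inhibition above the mean of all tested compounds plus 3 SD, set per screening campaign, cut at about 24% in these data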;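 note: plate controls were DMSO alone for no effect and ferristatin control at 100 nM for full effect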
IDE cell inh: cellular human IDE inhibition; P14735; HEK cells, FAbetaB cleavage, fluorescence polarization; inhibition, % at 5.59 µM; 0.41% of 320,000 active; AID 434962;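 active = percent inhibition above the average of all tested compounds plus 3 SD, set per screening campaign, cut at about 16% in these data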;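 note: IDE supplied by intact live HEK cells; FP after avidin binding of uncleaved biotin substrate so inhibition keeps polarization high; 0% = DMSO wells and 100% = 60 µM reference IDE inhibitor Ii1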
HNF4A DNA FP: change in binding of human HNF4 alpha to DNA; P41235; HNF4a-FITC DNA binding, fluorescence polarization, 1 h; activity change, % at 10 µM; 0.3% of 360,000 active; in the data active = activity change above about 30%, passing the limit was not always enough
IDE inh confirm: cellular human IDE inhibition, confirmation; shares compounds with IDE cell inh; HEK cells, FAbetaB cleavage, fluorescence polarization; inhibition, % at 5.59 µM; 51% of 1,200 active; AID 435028;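 active = mean inhibition across triplicate wells above the cutoff set by the earlier primary insulin-degrading enzyme screen, cut at about 16% in these data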;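 note: 0% = DMSO wells and 100% = 60 µM reference IDE inhibitor Ii1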
HEK cytotox: HEK cell cytotoxicity, counter-screen for IDE inhibitors | shares compounds with IDE cell inh | HEK293 cytotoxicity, ATP luminescence | inhibition, % at 5.59 µM | 28% of 1,200 active | AID 449730; in the data active = inhibition above about 22%;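 note: 0% = vehicle wells and 100% = reference cytotoxic drug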
Active calls of the source: *; / = no result shown.

SMILES | Rpn11 block | IDE cell activ | CSN inh | TPT1 inhibitor | IDE cell inh | HNF4A DNA FP | IDE inh confirm | HEK cytotox
CCN(CC)C(=S)Oc1ccc(Cl)cc1Cl | -6 | 1 | -1 | 1 | -3 | -1 | / | /
COc1ccc(C(=O)N/N=C/c2sc(N3CCOCC3)nc2-c2ccccc2)cc1OC | -2 | -1 | -8 | 7 | 8 | 3 | / | /
Cc1cccc(N2CCN(C(=O)c3cccc(N4CCCC4=O)c3)CC2)c1C | 5 | -18 | 3 | -2 | 19* | -3 | 12 | 12
COc1ccc(CCNC(=O)c2ccc(Cl)c(S(=O)(=O)N3CCCCCC3)c2)cc1 | 1 | 2 | 4 | / | 4 | 1 | / | /
COc1ccc(C)c2sc(=NC(=O)c3ccccc3)n(C)c12 | 1 | 1 | -7 | -3 | 2 | 5 | / | /
CC(=O)Oc1c(-c2ccc(Br)o2)oc2ccccc2c1=O | 0 | -55 | 4 | -2 | 57* | 0 | 74* | 13
Cc1nnsc1C(=O)N/N=C/c1ccc(OC(F)(F)F)cc1 | -4 | 2 | 6 | -2 | -1 | -1 | / | /
Cc1cc(C)c2c(=O)n(CC(=O)Nc3ccc(Cl)cc3)sc2n1 | -2 | -58 | 2 | 5 | 46* | 3 | 9 | 76*
c1ccc(C(c2ccccn2)c2ccccn2)cc1 | -2 | -7 | -2 | 1 | 17* | -6 | 3 | 9
N#C/C(C(=O)Nc1ccc(Cl)cc1)=C(/S)Nc1ccccc1 | 12 | -24 | 7 | -5 | 46* | -2 | 4 | 24*
O=C(Nc1ccc(Cl)cc1)N1CCN(c2ccc3nnc(-c4ccc(F)cc4)n3n2)CC1 | 14 | -29 | 5 | 0 | 22* | -5 | 13 | 11
O=C(Nc1ccc(N2CCOCC2)c(Cl)c1)c1ccc(Cl)cc1 | 1 | -5 | -5 | -1 | 18* | 6 | 4 | 21
COc1ccc2nc(Nc3sc4c(c3C(N)=O)CCCC4)sc2c1 | 27 | -13 | 3 | 21 | 20* | 21 | 2 | 8
COC(=O)c1ccc(CNC(=O)Cn2cnc3c(OCc4ccccc4)ncnc32)cc1 | -7 | 7 | -5 | / | -3 | -2 | / | /
COCCN1CC(CNC(=O)c2cc(COc3ccc(C)c(C)c3)on2)CC1=O (stereo not given) | -1 | -14 | 3 | -2 | 17* | -2 | 7 | 11
CCc1nnc(NC(=O)CSc2nc3c(c(=O)n2C)SC(C)C3)s1 (stereo not given) | 2 | -30 | 0 | 4 | 17* | 1 | 11 | 5
Cc1cccc2[nH]c3c(N4CCN(C(=O)c5ccco5)CC4)ncnc3c12 | 1 | -20 | 0 | -2 | 30* | -1 | 12 | 9
O=C(c1cc(-c2cccnc2)nc2ccccc12)N1CCN(S(=O)(=O)c2ccc(Cl)s2)CC1 | 3 | -2 | 3 | / | / | 0 | / | /
N#CC/C(N)=N/Nc1nc2ccccc2nc1Cc1ccccc1 | 22 | 7 | 8 | 8 | -3 | 9 | / | /
Cc1ccc(-c2csc3nc[nH]c(=S)c23)cc1C | 3 | -9 | -1 | 0 | 22* | 3 | 3 | 13
Brc1ccc2[nH]c3c(NCc4ccccn4)ncnc3c2c1 | -2 | / | 4 | -5 | 64* | 3 | 38* | 22*
CCn1c(COc2ccc(C)cc2)nnc1SCc1ccc(C#N)cc1 | -9 | 0 | 0 | -2 | 18* | 2 | 8 | 13
CCC/C=C/c1ccc(CN2C(CC(C)C)C(=O)N(Cc3cn(CCOCOC)nn3)CCS2(=O)=O)cc1 (stereo not given) | 1 | / | -2 | / | / | 1 | / | /
O=C(COc1ccccc1F)Nc1ccc2c(c1)OCCO2 | -4 | 2 | -4 | 1 | 0 | -2 | / | /
CSc1nc(-c2ccccc2)cn1-c1ccc(NC(C)=O)cc1 | 1 | -3 | 1 | -3 | 7 | 1 | / | /
SMILES | Rpn11 block | IDE cell activ | CSN inh | TPT1 inhibitor | IDE cell inh | HNF4A DNA FP | IDE inh confirm | HEK cytotox
O=C(NCc1ccco1)c1cccc2c1C(=O)c1ccc(N3CCC(Cc4ccccc4)CC3)cc1S2(=O)=O | -53 | -17 | 14 | / | 46* | -25 | 45* | 43*
O=C1c2cc(Cl)ccc2OC2(CCNCC2)C12CC(c1ccccc1)=NO2 (stereo not given) | -2 | -3 | 1 | -1 | 8 | 5 | / | /
Fc1ccc(-c2ccnc(=S)[nH]2)cc1 | -3 | -24 | 4 | 1 | 40* | -3 | 8 | 12
Cc1cc(C)c2c(=O)n(CC(=O)NCCCN3CCN(c4ccccc4F)CC3)sc2n1 | / | / | / | 2 | 39* | / | 11 | 115*
Nc1c(C(=O)N/N=C/c2ccc(Cl)cc2)cnn1-c1ccccc1 | -2 | -3 | 119* | 1 | 18* | 2 | 2 | 9
COc1ccc(CCNC(=O)Nc2nc(C(N)C3CCCCC3)cs2)cc1OC (stereo not given) | -1 | / | 1 | / | / | 2 | / | /
COC(=O)c1cc(COC(=O)CNC(=O)c2ccc(Br)cc2)oc1C | 0 | 1 | 0 | / | 2 | -1 | / | /
NS(=O)(=O)c1ccc(NC(=O)c2cc(Cl)sc2Cl)cc1 | 3 | 5 | 4 | -1 | -4 | 4 | / | /
COc1ccccc1-c1ccc(/C=C2/C=C(C)OC2=O)o1 | 31 | -5 | 12 | 13 | 1 | 8 | / | /
N#CCOC(=O)C1CSC2(c3ccc(Br)cc3)CCC(=O)N12 (stereo not given) | 5 | -3 | 12 | 4 | -2 | 3 | / | /
CCn1c(SCC(=O)Nc2ccc(OC)c(S(=O)(=O)N3CCCCC3)c2)nnc1C1CC1 | 0 | 1 | 3 | / | / | 1 | / | /
CC(=O)N(C(C)=O)c1nc(-c2ccccc2)cn1/N=C/c1ccccc1 | -1 | -25 | 7 | -3 | 25* | 0 | 20* | 17
CCCn1c(NC(=O)c2ccco2)nc2ccccc21 | -4 | 1 | 1 | -2 | -3 | -4 | / | /
COc1c(/C=N/NC(N)=S)c(C)nn1-c1ccccc1 | 1 | -10 | 4 | -6 | 22* | 0 | 3 | 11
C=CCN1C(=O)/C(=C\c2ccc(OC(=O)c3ccco3)c(OC)c2)SC1=S | 10 | -77 | 5 | 7 | 32* | 20 | 143* | 11
CN(C)c1ccc(/C=C(\C#N)C(=O)NCc2ccco2)cc1 | / | / | / | 43* | 22* | / | 14 | 18
O=C(Cc1ccccc1)Nc1ccc(N2CCOCC2)cc1 | -3 | 5 | -4 | 0 | 1 | 2 | / | /
COc1ccc(C2C(C#N)=C(N)OC(C(C)(C)C)=C2C#N)cc1OC (stereo not given) | -2 | -3 | -5 | -3 | -3 | 1 | / | /
CCCOC(=O)c1ccc(Oc2coc3c(CN(CC)CC)c(O)ccc3c2=O)cc1 | -2 | -9 | -2 | 3 | 20* | -1 | 6 | 11

Screens from PubChem BioAssay.
